The values below come from paper PMC9078890 (RSC Advances, 2018).

Read-outs that look alike come from different tables or passages of the source.

Assay [1] addresses T1, PYK2 (Homo sapiens, UniProt Q14289). The note with it: read-out: Reported IC50 PYK2; cited from earlier work.
The target of assay [2] is T1, PYK2. Put plainly: Kinase selectivity profiling, HTRF kinEASE-TK. The assay is classed as biochemical. In short, it runs like this: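 HTRF KinEASE-TK format; enzyme level, reaction time and ATP level were optimised beforehand. Test compound in kinase buffer, at half-log serial dilutions from 100 µM top (final), was mixed with TK substrate-biotin and kinase. ATP was added to start the reaction, which ran at room temperature. Eu3+-cryptate TK antibody and streptavidin-XL665 (0.125 μM final) were added; TR-FRET was read after 1 h. Triplicates; IC50 from sigmoid dose-response fit.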
For orientation: TR-FRET usually uses a lanthanide donor and a delayed reading to cut background.

For assay [3], the target named is Truncated human FAK(PTK2) (Homo sapiens, UniProt Q05397). Put plainly: In vitro FAK inhibition, HTRF kinEASE-TK kinase assay. The format is biochemical.
Chain of Truncated human FAK(PTK2) (Q05397 376-1052): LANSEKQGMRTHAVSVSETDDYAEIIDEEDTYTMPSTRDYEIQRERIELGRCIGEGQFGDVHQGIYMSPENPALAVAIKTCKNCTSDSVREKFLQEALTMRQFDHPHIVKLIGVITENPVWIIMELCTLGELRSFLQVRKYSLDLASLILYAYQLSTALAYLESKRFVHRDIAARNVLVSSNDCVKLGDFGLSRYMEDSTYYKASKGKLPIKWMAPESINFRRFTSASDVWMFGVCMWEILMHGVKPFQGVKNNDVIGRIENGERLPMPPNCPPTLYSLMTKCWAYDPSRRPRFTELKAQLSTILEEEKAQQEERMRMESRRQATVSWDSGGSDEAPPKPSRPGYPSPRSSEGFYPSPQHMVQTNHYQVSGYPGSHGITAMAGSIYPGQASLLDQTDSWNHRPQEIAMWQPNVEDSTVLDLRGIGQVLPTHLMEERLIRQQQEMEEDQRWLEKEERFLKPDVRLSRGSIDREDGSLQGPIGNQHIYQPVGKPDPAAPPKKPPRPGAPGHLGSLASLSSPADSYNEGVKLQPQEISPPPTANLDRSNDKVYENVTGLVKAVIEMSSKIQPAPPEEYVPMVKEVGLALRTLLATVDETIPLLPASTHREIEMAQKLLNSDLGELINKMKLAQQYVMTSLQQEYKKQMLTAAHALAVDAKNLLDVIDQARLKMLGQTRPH
For the next assay, the target named is IGF-1R (Homo sapiens, UniProt P08069). As to the kind of experiment: Kinase selectivity profiling, HTRF kinEASE-TK. The note with it: relative to FAK. The assay is classed as biochemical.
The next assay concerns the target PDGFRβ (Homo sapiens, UniProt P09619). As to the kind of experiment: Kinase selectivity profiling, HTRF kinEASE-TK. The format is biochemical. The note with it: relative to FAK.
The next assay deals with EGFR (Homo sapiens, UniProt P00533). Put plainly: biochemical. The format is biochemical.
Chain of EGFR (P00533 25-1210, species assumed): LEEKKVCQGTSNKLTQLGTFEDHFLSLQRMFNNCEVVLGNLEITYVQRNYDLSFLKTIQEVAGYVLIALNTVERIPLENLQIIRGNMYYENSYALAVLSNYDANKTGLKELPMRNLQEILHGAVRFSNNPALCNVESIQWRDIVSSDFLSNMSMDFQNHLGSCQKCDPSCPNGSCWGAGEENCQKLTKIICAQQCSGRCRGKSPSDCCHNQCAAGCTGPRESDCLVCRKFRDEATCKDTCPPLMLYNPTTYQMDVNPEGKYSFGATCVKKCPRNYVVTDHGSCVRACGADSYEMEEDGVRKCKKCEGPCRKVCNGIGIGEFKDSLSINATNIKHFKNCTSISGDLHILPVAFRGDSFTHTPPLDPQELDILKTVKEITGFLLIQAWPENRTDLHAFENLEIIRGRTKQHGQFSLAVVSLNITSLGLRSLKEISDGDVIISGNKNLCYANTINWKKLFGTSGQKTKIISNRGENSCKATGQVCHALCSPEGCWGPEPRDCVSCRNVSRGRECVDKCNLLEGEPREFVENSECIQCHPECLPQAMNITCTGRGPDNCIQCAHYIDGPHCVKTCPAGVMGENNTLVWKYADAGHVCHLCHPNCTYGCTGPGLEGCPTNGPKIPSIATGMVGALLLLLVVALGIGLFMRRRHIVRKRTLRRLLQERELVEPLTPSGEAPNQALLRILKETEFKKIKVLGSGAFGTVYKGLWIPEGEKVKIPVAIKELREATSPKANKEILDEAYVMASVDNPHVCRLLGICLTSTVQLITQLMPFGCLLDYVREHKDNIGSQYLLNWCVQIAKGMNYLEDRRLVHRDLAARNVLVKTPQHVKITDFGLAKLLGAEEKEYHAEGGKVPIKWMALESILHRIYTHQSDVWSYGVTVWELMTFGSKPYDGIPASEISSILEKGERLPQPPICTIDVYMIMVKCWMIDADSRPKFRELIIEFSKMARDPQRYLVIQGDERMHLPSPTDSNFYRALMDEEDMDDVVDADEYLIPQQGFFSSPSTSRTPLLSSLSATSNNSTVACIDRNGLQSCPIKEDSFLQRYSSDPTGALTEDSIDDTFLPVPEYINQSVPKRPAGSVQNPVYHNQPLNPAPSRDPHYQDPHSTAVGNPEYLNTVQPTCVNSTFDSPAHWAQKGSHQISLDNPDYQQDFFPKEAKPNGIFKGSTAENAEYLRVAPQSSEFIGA

T1 sequence (Q14289 whole entry, species assumed): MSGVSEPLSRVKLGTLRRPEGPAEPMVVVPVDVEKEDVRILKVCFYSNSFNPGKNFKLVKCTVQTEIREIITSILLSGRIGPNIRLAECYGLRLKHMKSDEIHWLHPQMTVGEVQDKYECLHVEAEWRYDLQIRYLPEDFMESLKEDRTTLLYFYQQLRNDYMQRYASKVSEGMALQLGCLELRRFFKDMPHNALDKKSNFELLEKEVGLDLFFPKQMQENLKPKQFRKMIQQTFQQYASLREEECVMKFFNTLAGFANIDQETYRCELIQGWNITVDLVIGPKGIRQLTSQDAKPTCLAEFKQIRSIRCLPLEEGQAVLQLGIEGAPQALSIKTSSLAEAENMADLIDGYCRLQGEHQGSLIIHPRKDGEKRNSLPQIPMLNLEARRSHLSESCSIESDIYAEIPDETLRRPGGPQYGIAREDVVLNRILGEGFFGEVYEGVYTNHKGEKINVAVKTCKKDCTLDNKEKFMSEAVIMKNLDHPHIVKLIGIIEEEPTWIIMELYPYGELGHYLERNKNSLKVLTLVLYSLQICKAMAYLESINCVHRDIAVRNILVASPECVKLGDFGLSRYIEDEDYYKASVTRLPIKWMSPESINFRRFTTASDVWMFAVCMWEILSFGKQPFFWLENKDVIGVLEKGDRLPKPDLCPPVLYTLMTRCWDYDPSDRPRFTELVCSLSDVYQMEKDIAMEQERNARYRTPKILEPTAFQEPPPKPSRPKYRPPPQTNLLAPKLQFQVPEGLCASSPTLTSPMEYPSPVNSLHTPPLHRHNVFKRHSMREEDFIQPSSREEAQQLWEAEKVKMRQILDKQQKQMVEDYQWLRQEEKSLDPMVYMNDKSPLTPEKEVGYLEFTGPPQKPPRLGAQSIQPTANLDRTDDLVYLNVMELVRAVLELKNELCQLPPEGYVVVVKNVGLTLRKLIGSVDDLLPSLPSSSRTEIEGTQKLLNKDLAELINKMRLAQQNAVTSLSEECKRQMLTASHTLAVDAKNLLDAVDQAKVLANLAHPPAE
Chain of PDGFRβ (P09619 33-1106, species assumed): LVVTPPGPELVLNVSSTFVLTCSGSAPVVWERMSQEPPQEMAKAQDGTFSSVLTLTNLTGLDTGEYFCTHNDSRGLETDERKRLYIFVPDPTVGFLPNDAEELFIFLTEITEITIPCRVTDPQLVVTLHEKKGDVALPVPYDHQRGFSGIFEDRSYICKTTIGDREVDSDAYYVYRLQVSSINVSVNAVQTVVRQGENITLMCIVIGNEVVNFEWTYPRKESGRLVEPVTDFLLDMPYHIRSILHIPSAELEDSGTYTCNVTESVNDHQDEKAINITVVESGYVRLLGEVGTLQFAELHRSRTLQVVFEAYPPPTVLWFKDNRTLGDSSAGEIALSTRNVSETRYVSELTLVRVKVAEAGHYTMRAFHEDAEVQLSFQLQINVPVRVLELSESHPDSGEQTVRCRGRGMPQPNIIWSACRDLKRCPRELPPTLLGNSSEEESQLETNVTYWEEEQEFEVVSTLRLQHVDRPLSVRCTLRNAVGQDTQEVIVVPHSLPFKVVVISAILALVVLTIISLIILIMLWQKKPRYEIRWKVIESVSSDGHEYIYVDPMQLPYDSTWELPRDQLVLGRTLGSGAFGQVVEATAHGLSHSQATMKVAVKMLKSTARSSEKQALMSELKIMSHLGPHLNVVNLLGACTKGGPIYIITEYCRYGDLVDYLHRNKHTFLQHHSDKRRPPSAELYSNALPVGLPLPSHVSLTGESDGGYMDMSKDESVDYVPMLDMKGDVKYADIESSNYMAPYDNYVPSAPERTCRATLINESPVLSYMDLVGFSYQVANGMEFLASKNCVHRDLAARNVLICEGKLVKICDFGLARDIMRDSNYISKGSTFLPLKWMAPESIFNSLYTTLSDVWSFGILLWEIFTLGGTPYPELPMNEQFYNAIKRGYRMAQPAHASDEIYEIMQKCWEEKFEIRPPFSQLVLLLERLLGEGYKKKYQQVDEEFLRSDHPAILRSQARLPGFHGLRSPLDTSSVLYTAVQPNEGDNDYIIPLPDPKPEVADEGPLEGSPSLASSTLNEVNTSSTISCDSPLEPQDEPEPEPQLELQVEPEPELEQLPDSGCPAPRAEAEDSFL

By IC50 is commonly meant the concentration that inhibits the measured activity by half. On to `CNC(=O)c1ccccc1Nc1nc(Nc2ccc(N3CCOCC3)cc2OC)ncc1Cl` [NVP-TAE226, reference compound], for which the IC50 at PYK2 [1] is 3.5 ± 2.1 nM; on PYK2 [2] (read-out: IC50 ± SD PYK2, mean of three determinations), 5.7 ± 1.4 nM.
In turn, `COc1ccc(Nc2nc(Nc3ccc(OCCOCCOCCF)cc3)ncc2Br)cc1` [[^19F]3, 5-Bromo-N^2-(4-(2-(2-(2-fluoroethoxy)ethoxy)ethoxy)phenyl)-N^4-(4-methoxyphenyl)pyrimidine-2,4-diamine] gave an IC50 in assay [3] of 1110 ± 60.9 nM.
Take `COc1ccc(Nc2nc(Nc3ccc(OCCOCCF)cc3)ncc2Br)cc1` [[^19F]2, 5-Bromo-N^2-(4-(2-(2-fluoroethoxy)ethoxy)phenyl)-N^4-(4-methoxyphenyl)pyrimidine-2,4-diamine]: the “selectivity against IGF-1R” value at IGF-1R is “more than 200 folds”. The figures for the half-maximal inhibitory concentration (IC50) (in assay [3]; on EGFR; against PYK2 [2]) were 57.1 ± 8.3 nM, 4.31 ± 0.562 µM and 3560 ± 626 nM, respectively. Moreover, the “selectivity against PDGFRβ” value at PDGFRβ is reported as “more than 200 folds”. Also, at EGFR (relative to FAK), the “selectivity against EGFR” value came to 75.5 folds. The “selectivity against PYK2” value on PYK2 [2] (relative to FAK) is 62.4 folds.
